Test results reported in ChEMBL document CHEMBL4368914, “Tricyclic Indazoles-A Novel Class of Selective Estrogen Receptor Degrader Antagonists” (J Med Chem, 2019).

How the values were obtained:
Estrogen receptor [1] = molecular target: T1, Estrogen receptor (Homo sapiens, UniProt P03372); test: Binding affinity to recombinant human GST-tagged ERalpha LBD expressed in baculovirus-infected insect cells by lantha screen assay
T1 sequence (P03372 whole entry): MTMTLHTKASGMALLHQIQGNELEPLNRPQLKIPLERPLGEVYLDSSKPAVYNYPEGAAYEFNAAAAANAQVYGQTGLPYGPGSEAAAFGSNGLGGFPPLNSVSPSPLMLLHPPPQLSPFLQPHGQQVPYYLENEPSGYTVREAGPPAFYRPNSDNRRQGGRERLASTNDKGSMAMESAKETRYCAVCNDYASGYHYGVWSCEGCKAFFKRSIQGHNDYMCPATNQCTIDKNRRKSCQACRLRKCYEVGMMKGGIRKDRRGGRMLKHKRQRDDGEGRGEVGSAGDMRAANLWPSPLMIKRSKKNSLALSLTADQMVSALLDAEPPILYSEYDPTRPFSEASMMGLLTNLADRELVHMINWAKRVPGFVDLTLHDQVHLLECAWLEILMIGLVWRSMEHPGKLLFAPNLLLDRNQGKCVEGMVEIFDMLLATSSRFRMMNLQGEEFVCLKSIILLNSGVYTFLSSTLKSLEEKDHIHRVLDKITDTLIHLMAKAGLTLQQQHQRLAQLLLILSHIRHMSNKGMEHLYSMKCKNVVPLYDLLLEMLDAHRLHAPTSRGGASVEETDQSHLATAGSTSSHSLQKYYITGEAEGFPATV

[2] = Lipophilicity, log D of the compound at pH 7.4 by shake flask method; format: physicochemical; conditions: buffer
In short: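 Shake-flask measurement of logD at pH 7.4.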

[3] = Fraction unbound in 10% human plasma by equilibrium dialysis; format: ADME, cell-free; conditions: 10% plasma
In short: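 Equilibrium dialysis from DMSO stock in 10% plasma, either Alderley Park Han Wistar rat plasma or human plasma.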

[4] = Intrinsic clearance in human hepatocytes assessed per million cells; format: ADME, cell-based, Hepatocyte; conditions: read-out: CLH
In short: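 Rate of metabolism (µl/min/10⁶ cells) measured from DMSO stock in isolated hepatocytes diluted to 1x10⁶ cells/mL.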

[5] = Apparent permeability in MDCK cells at 10 uM; format: ADME, cell-based, Canis lupus familiaris; conditions: dog
In short: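 Compound at 10 μM incubated on cultured Caco-2 or MDCK cells. Permeability was measured apical-to-basolateral and basolateral-to-apical, and efflux ratio was taken as (B to A)/(A to B).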

[6] = Solubility of the compound in phosphate buffer at pH 7.4 after 24 hrs; format: physicochemical
In short: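 Solubility in aqueous phosphate buffer at pH 7.4 after 24 h at 25 °C.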

[7] = Fraction unbound in mouse plasma by equilibrium dialysis; format: ADME, cell-free
[8] = Fraction unbound in dog plasma by equilibrium dialysis; format: ADME, cell-free, Canis lupus familiaris
[9] = Volume of distribution at steady state in rat at 0.5 mg/kg, iv or 1 mg/kg, po; format: ADME, organism-based; conditions: in vivo, read-out: Vdss
In short: (§1)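 Single IV dose of 0.5 mg/kg and oral dose of 1 mg/kg in rat and dog. Both routes were formulated in 5% DMSO:95% hydroxypropyl β-cyclodextrin (30% w/v), at 1 mL/kg IV and 4 mL/kg PO.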

[10] = Volume of distribution at steady state in dog at 0.5 mg/kg, iv or 1 mg/kg, po; format: ADME, organism-based, Canis lupus familiaris; conditions: in vivo, read-out: Vdss; in short: as §1
[11] = Oral bioavailability in dog at 1 mg/kg; format: ADME, organism-based, Canis lupus familiaris; conditions: in vivo; in short: as §1
[12] = AUC in rat at 1 mg/kg, po; format: ADME, organism-based; conditions: in vivo, read-out: AUC; in short: as §1
[13] = AUC in dog at 1 mg/kg, po; format: ADME, organism-based, Canis lupus familiaris; conditions: in vivo; in short: as §1
Estrogen receptor [14] = molecular target: T1, Estrogen receptor; test: Induction of ERalpha degradation in human MCF7 cells assessed as reduction in ERalpha protein expression after 5 hrs in absence of […] tamoxifen by formaldehyde-staining based assay; format: cell-based
Estrogen receptor [15] = molecular target: T1, Estrogen receptor; test: Induction of ERalpha degradation in human MCF7 cells assessed as reduction in ERalpha protein expression after 5 hrs in presence of […] tamoxifen by formaldehyde-staining based assay; format: cell-based
[16] = molecular target: T2, Estrogen receptor (Homo sapiens) (UniProt P03372); test: Induction of ERalpha degradation in human MCF7 cells after 24 hrs by Western blot analysis; format: cell-based
T2 sequence (whole entry): T1 sequence (P03372 whole entry)
In short: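 MCF-7 cells in phenol red-free RPMI1640 with 5% charcoal-stripped FCS and 2 mmol/L glutamine (37 °C, 5% CO₂) exposed to a range of concentrations for 24 h. Total protein extracted and immunoblotted with anti-ER (SP1) and GAPDH antibodies diluted in 5% milk-PBS-Tween. Detection by enhanced chemiluminescent HRP substrate and imager.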

[17] = molecular target: T2, Estrogen receptor (Homo sapiens); test: Antagonist activity at ERalpha in human MCF7 cells assessed as inhibition of estradiol-driven cell growth measured after overnight incubation by SYTOX green-based assay
In short: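 MCF-7 cells grown at 37 °C, 5% CO₂, humidified, in phenol red-free RPMI1640 with 5% charcoal-stripped FCS and 2 mmol/L glutamine. Compounds held as 10 mmol/L DMSO stocks under nitrogen. Proliferation read in the presence of 0.1 nM estradiol.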

[18] = Glutathione reactivity in human liver microsomes assessed as GSH trapping ratio of compound to clozapine; format: ADME, Microsome
In short: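 Glutathione trapping in human liver microsomes, expressed as a ratio to clozapine.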

Cytochrome P450 3A4 = Cytochrome P450 3A4 (Homo sapiens, UniProt P08684); test: Inhibition of CYP3A4 in human liver microsomes; format: ADME
In short: (§2)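 High-throughput human liver microsome assay across a panel of five CYP isoforms, giving IC50.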

[19] = molecular target: Voltage-gated inwardly rectifying potassium channel KCNH2 (Homo sapiens, UniProt Q12809); test: Inhibition of human ERG by plate based planar patch clamp assay
Cytochrome P450 2D6 = Cytochrome P450 2D6 (Homo sapiens, UniProt P10635); test: Inhibition of CYP2D6 in human liver microsomes; format: ADME; in short: as §2
[20] = Stability in pH 7.4 deuterated buffer by 1H NMR spectroscopy; format: physicochemical
In short: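 Compound diluted from a 25 mM DMSO-d6 stock to a final 1 mM in each deuterated buffer. Followed by ¹H NMR (500 MHz, water suppression, 64 scans) and LC-MS at 0, 24, 72 and 192 h (8 days).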

[21] = Toxicity in SCID CB17 mouse xenografted with human MCF7 cells at 20 mg/kg, po administered once daily and measured on day 20 of dosing; conditions: in vivo, 20 d
MCF7 = test: Antitumor activity against human MCF7 cells xenografted in SCID CB17 mouse assessed as tumor growth inhibition at 20 mg/kg, po administered once daily and measured on day 20 of dosing relative to control; conditions: read-out: TGI

Sequence of Cytochrome P450 2D6 (P10635 whole entry): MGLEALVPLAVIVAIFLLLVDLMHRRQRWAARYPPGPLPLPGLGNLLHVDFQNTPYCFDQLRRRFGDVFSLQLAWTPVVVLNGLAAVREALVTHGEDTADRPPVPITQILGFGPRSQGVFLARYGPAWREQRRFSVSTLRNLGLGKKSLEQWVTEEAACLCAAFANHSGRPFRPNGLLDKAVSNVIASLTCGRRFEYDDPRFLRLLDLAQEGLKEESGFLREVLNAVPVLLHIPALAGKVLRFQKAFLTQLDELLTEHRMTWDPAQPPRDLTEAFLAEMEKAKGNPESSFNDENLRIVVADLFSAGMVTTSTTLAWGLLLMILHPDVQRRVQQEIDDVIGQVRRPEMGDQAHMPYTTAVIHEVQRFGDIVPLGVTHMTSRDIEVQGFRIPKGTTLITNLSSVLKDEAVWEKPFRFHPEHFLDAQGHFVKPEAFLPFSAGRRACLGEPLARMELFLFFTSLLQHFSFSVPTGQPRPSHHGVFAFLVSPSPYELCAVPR
Sequence of Cytochrome P450 3A4 (P08684 whole entry, canonical isoform): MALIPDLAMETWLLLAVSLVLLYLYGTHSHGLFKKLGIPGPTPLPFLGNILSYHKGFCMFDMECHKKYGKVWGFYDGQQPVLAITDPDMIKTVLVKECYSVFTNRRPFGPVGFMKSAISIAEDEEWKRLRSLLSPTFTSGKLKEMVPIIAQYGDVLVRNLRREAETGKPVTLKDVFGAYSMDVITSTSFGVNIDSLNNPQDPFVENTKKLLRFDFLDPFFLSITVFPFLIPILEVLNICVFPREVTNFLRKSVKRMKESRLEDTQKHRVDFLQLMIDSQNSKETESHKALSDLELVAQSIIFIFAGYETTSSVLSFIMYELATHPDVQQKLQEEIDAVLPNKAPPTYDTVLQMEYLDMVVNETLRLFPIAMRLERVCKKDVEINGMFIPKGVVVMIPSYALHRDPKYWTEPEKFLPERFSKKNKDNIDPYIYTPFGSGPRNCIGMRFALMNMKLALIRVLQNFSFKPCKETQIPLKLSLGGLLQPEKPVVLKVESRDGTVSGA
Sequence of Voltage-gated inwardly rectifying potassium channel KCNH2 (Q12809 whole entry): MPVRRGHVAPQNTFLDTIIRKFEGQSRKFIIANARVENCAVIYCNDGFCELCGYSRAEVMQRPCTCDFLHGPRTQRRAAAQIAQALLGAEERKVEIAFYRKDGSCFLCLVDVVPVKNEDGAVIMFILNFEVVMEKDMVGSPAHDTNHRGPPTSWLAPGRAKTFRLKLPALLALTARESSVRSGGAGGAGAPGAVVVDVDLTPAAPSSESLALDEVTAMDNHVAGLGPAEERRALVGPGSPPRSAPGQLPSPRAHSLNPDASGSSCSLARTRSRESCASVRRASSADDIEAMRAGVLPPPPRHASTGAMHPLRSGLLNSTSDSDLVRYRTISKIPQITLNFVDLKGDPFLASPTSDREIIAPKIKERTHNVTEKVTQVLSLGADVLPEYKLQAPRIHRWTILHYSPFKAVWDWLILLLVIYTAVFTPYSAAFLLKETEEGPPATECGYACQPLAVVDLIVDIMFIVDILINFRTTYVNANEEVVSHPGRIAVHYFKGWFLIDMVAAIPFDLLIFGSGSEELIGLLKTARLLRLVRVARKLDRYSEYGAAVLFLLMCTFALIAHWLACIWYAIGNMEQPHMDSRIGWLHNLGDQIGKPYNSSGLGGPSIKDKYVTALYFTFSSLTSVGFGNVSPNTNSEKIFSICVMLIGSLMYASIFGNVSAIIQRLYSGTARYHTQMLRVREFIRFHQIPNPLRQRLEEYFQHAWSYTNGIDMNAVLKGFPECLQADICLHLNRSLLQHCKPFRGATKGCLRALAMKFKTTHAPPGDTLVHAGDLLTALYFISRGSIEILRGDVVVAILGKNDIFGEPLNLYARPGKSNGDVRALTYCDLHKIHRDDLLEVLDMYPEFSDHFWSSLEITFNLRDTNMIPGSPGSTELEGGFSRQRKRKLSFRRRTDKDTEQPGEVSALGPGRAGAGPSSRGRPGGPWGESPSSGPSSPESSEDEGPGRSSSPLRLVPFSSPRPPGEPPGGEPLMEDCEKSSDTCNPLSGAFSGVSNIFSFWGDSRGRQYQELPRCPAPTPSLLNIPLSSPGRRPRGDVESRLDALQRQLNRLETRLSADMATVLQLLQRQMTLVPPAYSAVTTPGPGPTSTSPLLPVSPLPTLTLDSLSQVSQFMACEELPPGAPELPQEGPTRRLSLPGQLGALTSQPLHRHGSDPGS

IC50 (Estrogen receptor [1]): 0.316 nM | logD [2]: 2.6 | fraction unbound [3]: 0.0058 | hepatocyte CLint [4]: 17 µL/min/1e6 cells | Papp at 10 µM [5]: 11 ×10⁻⁶ cm/s | solubility at 24 h [6]: > 1000 µM | fraction unbound [7]: 0.0095 | fraction unbound [8]: 0.0032 | Vd [9]: 1.6 L/kg | Vd [10]: 0.58 L/kg | bioavailability [11]: 45% | AUC [12]: 0.83 µM·h | AUC [13]: 3.2 µM·h | IC50 (Estrogen receptor [14]): 0.251 nM | IC50 (Estrogen receptor [15]): 7.94 nM | Activity [16]: Dose-dependent effect | Ratio [18]: < 0.04 | IC50 (Cytochrome P450 3A4): 13000 nM | IC50 (Cytochrome P450 2D6): > 30000 nM | Stability [20]: Stable
SMILES: C[C@@H]1Cc2c(ccc3[nH]ncc23)[C@@H](c2c(F)cc(/C=C/C(=O)O)cc2F)N1CC(C)(C)F
Activity [17]: Dose-dependent effect | IC50 [19]: > 100000 nM | Activity [21]: Non-Toxic | inhibition in vivo at 20 mg/kg (MCF7): 80%
